Results reported in ChEMBL document CHEMBL4346661, “Design, synthesis and evaluation of novel diaryl-1,5-diazoles derivatives bearing morpholine as potent dual COX-2/5-LOX inhibitors and antitumor agents” (Eur J Med Chem, 2019).
Calls of active or inactive are those of the source. The calls are words filed in the database; no cut-off is given here.

Tests used:
B16-F10 [1] = assay: Induction of cell cycle arrest in mouse B16F10 cells assessed as cell accumulation at G1 phase at 12.5 uM incubated for 48 hrs by propidium iodide staining-based flow cytometric analysis (reference value: 59.73%); format: functional
B16-F10 [2] = assay: Induction of cell cycle arrest in mouse B16F10 cells assessed as cell accumulation at G1 phase at 3.125 uM incubated for 48 hrs by propidium iodide staining-based flow cytometric analysis (reference value: 59.73%); format: functional
B16-F10 [3] = assay: Induction of cell cycle arrest in mouse B16F10 cells assessed as increase in cell accumulation at G2 phase at incubated for 48 hrs by propidium iodide staining-based flow cytometric analysis; format: functional
B16-F10 [4] = assay: Induction of cell cycle arrest in mouse B16F10 cells assessed as cell accumulation at G1 phase at 6.25 uM incubated for 48 hrs by propidium iodide staining-based flow cytometric analysis (reference value: 59.73%); format: functional
B16-F10 [5] = assay: Induction of apoptosis in mouse B16F10 cells assessed as early apoptosis cells at 6.25 uM incubated for 48 hrs by Annexin-V-FITC/propidium iodide staining-based flow cytometric analysis (reference value: 2.93%); format: functional
Method in brief: (§1)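 F10 cells were exposed to 0, 3.125, 6.25, 12.5 or 25 µM for 48 h. Cells were stained with Annexin V/PI and read by flow cytometry. Data are mean ± SD of three independent experiments.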

B16-F10 [6] = assay: Induction of apoptosis in mouse B16F10 cells assessed as late apoptosis cells at 6.25 uM incubated for 48 hrs by Annexin-V-FITC/propidium iodide staining-based flow cytometric analysis (reference value: 2.88%); format: functional; method in brief: as §1
B16-F10 [7] = assay: Induction of cell cycle arrest in mouse B16F10 cells assessed as cell accumulation at G2 phase at 6.25 uM incubated for 48 hrs by propidium iodide staining-based flow cytometric analysis (reference value: 22.43%); format: functional
B16-F10 [8] = assay: Induction of apoptosis in mouse B16F10 cells assessed as early apoptosis cells at 3.125 uM incubated for 48 hrs by Annexin-V-FITC/propidium iodide staining-based flow cytometric analysis (reference value: 2.93%); format: functional; method in brief: as §1
[9] = Toxicity in mouse B16F10 cells implanted in nude mouse assessed as change in body weight at 20 to 40 mg/kg, ip administered once per 2 days for 14 days; format: organism-based; conditions: in vivo
Method in brief: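 Nude mice carried subcutaneous right-flank xenografts of 5×10^6 F10 cells. At about 100 mm3 tumor size they were randomized into groups of six (twenty-four mice, four groups): vehicle or 20 or 40 mg/kg, given intraperitoneally once every two days for two weeks. Body weight was tracked during treatment.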

B16-F10 [10] = assay: Induction of apoptosis in mouse B16F10 cells assessed as early apoptosis cells at 12.5 uM incubated for 48 hrs in presence of apoptosis inhibitor z-VAD-fmk by Annexin-V-FITC/propidium iodide staining-based flow cytometric analysis (reference value: 3.83%); format: functional
B16-F10 [11] = assay: Induction of apoptosis in mouse B16F10 cells assessed as early apoptosis cells at 3.125 uM incubated for 48 hrs in presence of apoptosis inhibitor z-VAD-fmk by Annexin-V-FITC/propidium iodide staining-based flow cytometric analysis (reference value: 3.83%); format: functional
B16-F10 [12] = assay: Antitumor activity against mouse B16F10 cells implanted in nude mouse assessed as tumor weight at 40 mg/kg, ip administered once per 2 days for 14 days by caliper method (reference value: 1.24g); format: functional
Method in brief: (§2)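 Nude mice were given 5×10^6 F10 cells subcutaneously in the right flank. At about 100 mm3, 24 mice were randomized into four groups of vehicle or compound. Dosing was intraperitoneal every two days for two weeks. Tumor volume was recorded every other day. Tumors were excised and weighed after the last treatment, and body weight was monitored.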

MCF7 = assay: Antiproliferative activity against human MCF7 cells incubated for 48 hrs by MTT assay; format: functional, cell-based; conditions: MCF7, 48 h
Method in brief: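 MTT assay on F10 (murine melanoma), HeLa, A549, MCF-7 and 293T (human renal epithelium) cells. IC50 given as mean ± SD of three independent experiments.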

B16-F10 [13] = assay: Induction of apoptosis in mouse B16F10 cells assessed as necrosis cells at 12.5 uM incubated for 48 hrs in presence of apoptosis inhibitor z-VAD-fmk by Annexin-V-FITC/propidium iodide staining-based flow cytometric analysis (reference value: 0.558%); format: functional
B16-F10 [14] = assay: Induction of cell cycle arrest in mouse B16F10 cells assessed as cell accumulation at S phase at 3.125 uM incubated for 48 hrs by propidium iodide staining-based flow cytometric analysis (reference value: 14.16%); format: functional
B16-F10 [15] = assay: Induction of apoptosis in mouse B16F10 cells assessed as late apoptosis cells at 25 uM incubated for 48 hrs by Annexin-V-FITC/propidium iodide staining-based flow cytometric analysis (reference value: 2.88%); format: functional; method in brief: as §1
B16-F10 [16] = assay: Induction of apoptosis in mouse B16F10 cells assessed as viable cells at 3.125 uM incubated for 48 hrs by Annexin-V-FITC/propidium iodide staining-based flow cytometric analysis (reference value: 94%); format: functional; conditions: B16-F10, 48 h, read-out: Activity; method in brief: as §1
B16-F10 [17] = assay: Induction of apoptosis in mouse B16F10 cells assessed as viable cells at 6.25 uM incubated for 48 hrs in presence of apoptosis inhibitor z-VAD-fmk by Annexin-V-FITC/propidium iodide staining-based flow cytometric analysis (reference value: 92.5%); format: functional; conditions: B16-F10, 48 h, read-out: Activity
B16-F10 [18] = assay: Induction of apoptosis in mouse B16F10 cells assessed as necrosis cells at 6.25 uM incubated for 48 hrs in presence of apoptosis inhibitor z-VAD-fmk by Annexin-V-FITC/propidium iodide staining-based flow cytometric analysis (reference value: 0.558%); format: functional
B16-F10 [19] = assay: Induction of apoptosis in mouse B16F10 cells assessed as necrosis cells at 3.125 uM incubated for 48 hrs by Annexin-V-FITC/propidium iodide staining-based flow cytometric analysis (reference value: 0.186%); format: functional; method in brief: as §1
B16-F10 [20] = assay: Induction of apoptosis in mouse B16F10 cells assessed as early apoptosis cells at 12.5 uM incubated for 48 hrs by Annexin-V-FITC/propidium iodide staining-based flow cytometric analysis (reference value: 2.93%); format: functional; method in brief: as §1
B16-F10 [21] = assay: Induction of cell cycle arrest in mouse B16F10 cells assessed as cell accumulation at G2 phase at 12.5 uM incubated for 48 hrs by propidium iodide staining-based flow cytometric analysis (reference value: 22.43%); format: functional
B16-F10 [22] = assay: Induction of apoptosis in mouse B16F10 cells assessed as viable cells at 25 uM incubated for 48 hrs in presence of apoptosis inhibitor z-VAD-fmk by Annexin-V-FITC/propidium iodide staining-based flow cytometric analysis (reference value: 92.5%); format: functional; conditions: B16-F10, 48 h, read-out: Activity
B16-F10 [23] = assay: Antitumor activity against mouse B16F10 cells implanted in nude mouse assessed as decrease in tumor weight at 20 mg/kg, ip administered once per 2 days for 14 days by caliper method relative to control; format: functional, organism-based; method in brief: as §2
B16-F10 [24] = assay: Induction of cell cycle arrest in mouse B16F10 cells assessed as cell accumulation at S phase at 12.5 uM incubated for 48 hrs by propidium iodide staining-based flow cytometric analysis (reference value: 14.16%); format: functional
B16-F10 [25] = assay: Induction of apoptosis in mouse B16F10 cells assessed as early apoptosis cells at 25 uM incubated for 48 hrs by Annexin-V-FITC/propidium iodide staining-based flow cytometric analysis (reference value: 2.93%); format: functional; method in brief: as §1
B16-F10 [26] = assay: Induction of cell cycle arrest in mouse B16F10 cells assessed as cell accumulation at S phase at 25 uM incubated for 48 hrs by propidium iodide staining-based flow cytometric analysis (reference value: 14.16%); format: functional

In the case of NS(=O)(=O)c1ccc(-n2nc(C(=O)NCCCN3CCOCC3)cc2-c2ccc(C(F)(F)F)cc2)cc1, the Activity (B16-F10 [1]) is reported as 49.08%, the Activity (B16-F10 [2]) is reported as 55.36% and the Activity (B16-F10 [3]) is reported as “Dose-dependent effect”. The Activity (B16-F10 [4]) was 50.07%, the Activity (B16-F10 [5]) was 14.5% and the Activity (B16-F10 [6]) was 7.9%. For the same molecule, the Activity (B16-F10 [7]) was 31.04%, the Activity (B16-F10 [8]) was 7.97% and the Activity [9] was “Non-Toxic”. It also gave an Activity (B16-F10 [10]) of 6.13%, an Activity (B16-F10 [11]) of 4.31% and an Activity (B16-F10 [12]) of 0.48 g. The IC50 (MCF7) was 7.65 µM, the Activity (B16-F10 [13]) was 0.105% and the Activity (B16-F10 [14]) was 11.16%. The Activity (B16-F10 [15]) was 6.11%, the viability at 3.125 µM (B16-F10 [16]) was 86.5% and the viability at 6.25 µM (B16-F10 [17]) was 88.8%. For the same molecule, the Activity (B16-F10 [18]) was 0.155%, the Activity (B16-F10 [19]) was 0.597% and the Activity (B16-F10 [20]) was 20.5%. For the same molecule, the Activity (B16-F10 [21]) was 30.41%, the viability at 25 µM (B16-F10 [22]) was 78.8% and the Activity (B16-F10 [23]) was “Active”. The Activity (B16-F10 [24]) was 15.42%, the Activity (B16-F10 [25]) was 40.8% and the Activity (B16-F10 [26]) was 12.87%.
